Test results as given in ChEMBL document CHEMBL3102806, “1,2,4-Triazole/oxime hybrids as new strategy for nitric oxide donors: Synthesis, anti-inflammatory, ulceroginicity and antiproliferative activities” (Eur J Med Chem, 2014).

Tests used:
Assay type in all cases: functional
HOP-62 = experiment: Growth inhibition of human HOP62 cells after 48 hrs by sulforhodamine B assay; settings: HOP-62, 48 h
In short: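 NCI full ~60 cell line panel. Five 10-fold concentrations from 10^-4 to 10^-8 M, 48 h continuous exposure, SRB protein read-out. Time-zero, control and treated absorbances give percentage growth. GI50 is the concentration where [(Ti−Tz)/(C−Tz)]×100 = 50; TGI is where Ti = Tz; LC50 is where [(Ti−Tz)/Tz]×100 = −50.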

PC-3 = experiment: Growth inhibition of human PC3 cells after 48 hrs by sulforhodamine B assay; settings: PC-3, 48 h
In short: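 NCI 60-cell-line panel (nine tumour subpanels), five-dose format: 10-fold dilutions from 10^-4 to 10^-8 M, 48 h continuous exposure, SRB protein stain. Percent growth at each level is derived from time-zero, untreated control and treated absorbances. GI50 is the concentration where [(Ti−Tz)/(C−Tz)]×100 = 50. Values outside the tested range are reported as above or below the limit.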

UACC-62 = experiment: Growth inhibition of human UACC62 cells after 48 hrs by sulforhodamine B assay; settings: UACC-62, 48 h
In short: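 NCI 60-cell-line panel, five-dose run at 10-fold dilutions from 10^-4 to 10^-8 M, 48 h continuous exposure. Viability by SRB protein stain. Percent growth is taken from time-zero, untreated-control and treated absorbances. GI50 is the concentration giving a 50% lower net protein increase than in control cells. TGI is taken at Ti = Tz, LC50 at a 50% loss of initial protein.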

[1] = read-out: LC50 (the source's name)

`COc1ccc(-c2nnc(SCC(=O)Nc3ccc(/C(C)=N/O)cc3)n2-c2ccccc2)cc1OC` was tested, and the GI50 (HOP-62) was 2.06 µM, the TGI (HOP-62) was 6.8 µM and the CC50 (HOP-62; [1]) was > 100 µM. The GI50 (PC-3) was > 100 µM, the TGI (PC-3) was > 100 µM and the CC50 (PC-3; [1]) was > 100 µM. The GI50 (UACC-62) was > 100 µM, the TGI (UACC-62) was > 100 µM and the CC50 (UACC-62; [1]) was > 100 µM.
